How the values were obtained:
[1] = biological target: GABA-A receptor; anion channel; experiment: Inhibitory activity at GABA A receptor, measured by the ability to displace [3H]GABA from GABA A receptor in rat brain; format: tissue-based
Cannabinoid receptor 1 = Cannabinoid receptor 1 (Rattus norvegicus, UniProt P20272); experiment: Inhibitory activity, measured by displacement [3H]CP-55940 from cannabinoid receptor (CB1) in rat brain; format: tissue-based
[2] = Inhibitory activity by measuring its ability to displace [3H]glycine from glycine receptor in rat brain; format: tissue-based
[3] = Inhibitory activity by measuring its ability to displace [3H]spiperone from dopamine or serotonin 5-HT-1 receptors in rat brain; format: tissue-based
[4] = Inhibitory activity at GABA B receptor, measured by the ability to displace [3H]baclofen from GABA B receptor in rat brain; format: tissue-based
Adrenergic receptor beta = Adrenergic receptor beta (Rattus norvegicus, UniProt P18090+P10608+P26255); experiment: Inhibitory activity by measuring its ability to displace [125I]pindolol from beta-adrenergic receptor in rat brain; format: tissue-based
[5] = biological target: Adrenergic receptor alpha; experiment: Inhibitory activity by measuring its ability to displace [3H]WB-4101 from alpha-adrenergic receptor in rat brain; format: tissue-based
[6] = biological target: Adrenergic receptor alpha; experiment: Inhibitory activity by measuring its ability to displace [3H]clonidine from alpha-adrenergic receptor in rat brain; format: tissue-based
[7] = biological target: GABA-A receptor; anion channel; experiment: Inhibitory activity at GABA A receptor, measured by the ability to displace [3H]flumazenil from GABA A receptor in rat brain; format: tissue-based
[8] = Tested for inhibitory activity by measuring its ability to displace [3H]AMPA from glutamate (non-NMDA) receptor in rat brain; format: tissue-based
Glutamate NMDA receptor = experiment: Inhibitory activity by measuring its ability to displace [3H]-MK-801 from glutamate(NMDA) receptor in rat brain; format: tissue-based
[9] = biological target: T1, Gastrin/cholecystokinin type B receptor (Rattus norvegicus, UniProt P30553); experiment: Inhibitory activity by measuring its ability to displace [3H]L-365260 from cholecystokinin receptor in rat brain; format: tissue-based
T1 sequence (P30553 whole entry): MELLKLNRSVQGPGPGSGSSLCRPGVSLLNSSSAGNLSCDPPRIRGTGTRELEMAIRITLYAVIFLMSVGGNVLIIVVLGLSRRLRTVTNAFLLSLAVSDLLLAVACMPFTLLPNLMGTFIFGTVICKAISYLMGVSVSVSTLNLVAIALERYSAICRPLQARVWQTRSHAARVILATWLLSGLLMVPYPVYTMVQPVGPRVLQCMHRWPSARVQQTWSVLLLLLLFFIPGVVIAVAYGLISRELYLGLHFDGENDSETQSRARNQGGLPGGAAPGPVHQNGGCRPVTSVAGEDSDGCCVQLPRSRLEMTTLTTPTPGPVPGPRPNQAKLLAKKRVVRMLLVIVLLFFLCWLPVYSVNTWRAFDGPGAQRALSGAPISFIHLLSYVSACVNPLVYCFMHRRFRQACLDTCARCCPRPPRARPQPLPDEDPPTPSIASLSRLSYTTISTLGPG

Translocator protein = Translocator protein (Rattus norvegicus, UniProt P16257); experiment: Binding affinity against mitochondrial DBI complex (peripheral benzodiazepine receptor) using primary cultures of glial cells
Sequence of Translocator protein (P16257 whole entry, looked up): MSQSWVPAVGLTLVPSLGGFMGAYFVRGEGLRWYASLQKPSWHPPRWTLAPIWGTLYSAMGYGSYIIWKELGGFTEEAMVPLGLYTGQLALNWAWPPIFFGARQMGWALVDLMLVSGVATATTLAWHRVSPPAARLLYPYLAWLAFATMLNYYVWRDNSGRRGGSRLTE
How it was run: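 Glia from cerebella of 8-day-old Sprague–Dawley rat pups, trypsin-dissociated and grown 14 days (~95% astroglia). Cells lysed in 50 mM Hepes pH 7.4, 4 μg protein per tube. Incubated with [3H]4'-chlorodiazepam and competitor for 90 min at 4 °C, then filtered. Nonspecific binding defined with 10 μM 4'-chlorodiazepam. Triplicate competition curves; IC50 by nonlinear regression, converted to Ki (Bylund–Yamamura).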

[10] = biological target: GABA-A receptor; anion channel; experiment: Inhibitory activity at GABA A receptor, measured by the ability to displace [35S]TBPS from GABA A receptor in rat brain; format: tissue-based
[11] = biological target: GABA-A receptor; anion channel; experiment: Inhibitory activity at GABA A receptor, measured by the ability to displace [3H]zolpidem from GABA A receptor in rat brain; format: tissue-based

Sequence of Cannabinoid receptor 1 (P20272 whole entry): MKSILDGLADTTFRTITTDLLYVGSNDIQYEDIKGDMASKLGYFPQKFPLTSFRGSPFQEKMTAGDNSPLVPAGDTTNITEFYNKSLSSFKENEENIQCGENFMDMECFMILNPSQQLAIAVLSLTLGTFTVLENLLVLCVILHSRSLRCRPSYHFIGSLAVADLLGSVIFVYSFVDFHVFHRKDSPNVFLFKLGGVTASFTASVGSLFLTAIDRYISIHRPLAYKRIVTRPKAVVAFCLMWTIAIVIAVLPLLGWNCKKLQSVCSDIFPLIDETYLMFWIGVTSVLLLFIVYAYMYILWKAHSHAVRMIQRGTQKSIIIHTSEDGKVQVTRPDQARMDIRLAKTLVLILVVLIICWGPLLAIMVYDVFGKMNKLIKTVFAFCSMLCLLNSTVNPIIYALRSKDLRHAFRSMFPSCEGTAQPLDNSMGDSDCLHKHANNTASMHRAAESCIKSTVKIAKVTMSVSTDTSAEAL

| Structure (SMILES) | IC50 [1] [nM] | IC50 (Cannabinoid receptor 1) [nM] | IC50 [2] [nM] | IC50 [3] [nM] | IC50 [4] [nM] | IC50 (Adrenergic receptor beta) [nM] | IC50 [5] [nM] | IC50 [6] [nM] | IC50 [7] [nM] | IC50 [8] [nM] | IC50 (Glutamate NMDA receptor) [nM] | IC50 [9] [nM] | Ki (Translocator protein) [nM] | IC50 [10] [nM] | IC50 [11] [nM] |
| --- | --- | --- | --- | --- | --- | --- | --- | --- | --- | --- | --- | --- | --- | --- | --- |
| CCCN(CCC)C(=O)Cc1c(-c2ccccc2)[nH]c2ccccc12 | > 1000 | > 1000 | > 1000 | > 1000 | > 1000 | > 1000 | > 1000 | > 1000 | > 1000 | > 1000 | > 1000 | > 1000 | 100 | > 1000 | > 1000 |
| CCCN(CCC)C(=O)Cc1c(-c2cccc(Cl)c2)[nH]c2ccccc12 | > 1000 | > 1000 | > 1000 | > 1000 | > 1000 | > 1000 | > 1000 | > 1000 | > 1000 | > 1000 | > 1000 | > 1000 | 678 | > 1000 | > 1000 |
| CCCN(CCC)C(=O)Cc1c(-c2ccc(Cl)cc2)[nH]c2ccccc12 | > 1000 | > 1000 | > 1000 | > 1000 | > 1000 | > 1000 | > 1000 | > 1000 | > 1000 | > 1000 | > 1000 | > 1000 | 66 | > 1000 | > 1000 |
| CCCN(CCC)C(=O)Cc1c(-c2cccs2)[nH]c2ccc(Cl)cc12 | > 1000 | > 1000 | > 1000 | > 1000 | > 1000 | > 1000 | > 1000 | > 1000 | > 1000 | > 1000 | > 1000 | > 1000 | 78 | > 1000 | > 1000 |
| CCCCCCN(C)C(=O)Cc1c(-c2ccc(F)cc2)[nH]c2ccccc12 | > 1000 | > 1000 | > 1000 | > 1000 | > 1000 | > 1000 | > 1000 | > 1000 | > 1000 | > 1000 | > 1000 | > 1000 | 135 | > 1000 | > 1000 |
| CCCN(CCC)C(=O)Cc1c2n(c3ccccc13)CCCc1ccccc1-2 | > 1000 | > 1000 | > 1000 | > 1000 | > 1000 | > 1000 | > 1000 | > 1000 | > 1000 | > 1000 | > 1000 | > 1000 | 328 | > 1000 | > 1000 |

Results, then the compound that gave them:

| IC50 [1] [nM] | IC50 (Cannabinoid receptor 1) [nM] | IC50 [2] [nM] | IC50 [3] [nM] | IC50 [4] [nM] | IC50 (Adrenergic receptor beta) [nM] | IC50 [5] [nM] | IC50 [6] [nM] | IC50 [7] [nM] | IC50 [8] [nM] | IC50 (Glutamate NMDA receptor) [nM] | IC50 [9] [nM] | Ki (Translocator protein) [nM] | IC50 [10] [nM] | IC50 [11] [nM] | Structure (SMILES) |
| --- | --- | --- | --- | --- | --- | --- | --- | --- | --- | --- | --- | --- | --- | --- | --- |
| > 1000 | > 1000 | > 1000 | > 1000 | > 1000 | > 1000 | > 1000 | > 1000 | > 1000 | > 1000 | > 1000 | > 1000 | 170 | > 1000 | > 1000 | CN(C)C(=O)Cc1c(-c2ccccc2)[nH]c2ccccc12 |
| > 1000 | > 1000 | > 1000 | > 1000 | > 1000 | > 1000 | > 1000 | > 1000 | > 1000 | > 1000 | > 1000 | > 1000 | 476 | > 1000 | > 1000 | O=C(Cc1c(-c2ccc(F)cc2)[nH]c2ccccc12)Nc1ccccc1Br |
| > 1000 | > 1000 | > 1000 | > 1000 | > 1000 | > 1000 | > 1000 | > 1000 | > 1000 | > 1000 | > 1000 | > 1000 |  | > 1000 | > 1000 | O=C1Cc2c([nH]c3ccccc23)-c2ccccc2N1 [PAULLONE] |

— ChEMBL document CHEMBL1126834, “Chemistry, binding affinities, and behavioral properties of a new class of "antineophobic" mitochondrial DBI receptor complex (mDRC) ligands” (J Med Chem, 1993)
